The record followed here is ChEMBL document CHEMBL1926611, “Synthesis and biological evaluation of 4-[3-chloro-4-(3-fluorobenzyloxy)anilino]-6-(3-substituted-phenoxy)pyrimidines as dual EGFR/ErbB-2 kinase inhibitors” (Bioorg Med Chem, 2012).

Each structure is given as a SMILES string. Where only a bound is given, the exact number is not on record here.

One experiment concerns SK-OV-3. The experiment in a line: Cytotoxicity against human SKOV3 cells overexpressing ErbB2 after 72 hrs by MTT assay. Particulars: SK-OV-3, 72 h. (Tetrazolium dyes change colour on reduction, which living cells bring about.)
Experiment [1] concerns the target Receptor tyrosine-protein kinase erbB-2 (Homo sapiens, UniProt P04626). Description: Inhibition of human ErbB2 preincubated for 2 hrs prior addition of ATP by HTRF assay. In outline:
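Wild-type ErbB-2(676–1255) was used in an HTRF KinEASE-TK format. Kinase, substrate peptide and inhibitor were combined, and ATP started the reaction. Detection used Eu-cryptate anti-phosphotyrosine antibody plus XL665-streptavidin, with time-resolved FRET read after 320 excitation. The emission ratio across ten concentrations (0.01–10,000 nM, including no inhibitor) gave IC50, with duplicate reactions and ≥2 independent determinations.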
On the technique in general: TR-FRET usually uses a lanthanide donor and a delayed reading to cut background.

Experiment [2] has as its target Epidermal growth factor receptor (Homo sapiens, UniProt P00533). Description: Inhibition of human EGFR preincubated 2 hrs prior addition of ATP by HTRF assay.
The next experiment has as its system A-431. The experiment in a line: Cytotoxicity against human A431 cells overexpressing EGFR after 72 hrs by MTT assay. Particulars: A-431, 72 h.

Receptor tyrosine-protein kinase erbB-2, sequence (P04626 whole entry): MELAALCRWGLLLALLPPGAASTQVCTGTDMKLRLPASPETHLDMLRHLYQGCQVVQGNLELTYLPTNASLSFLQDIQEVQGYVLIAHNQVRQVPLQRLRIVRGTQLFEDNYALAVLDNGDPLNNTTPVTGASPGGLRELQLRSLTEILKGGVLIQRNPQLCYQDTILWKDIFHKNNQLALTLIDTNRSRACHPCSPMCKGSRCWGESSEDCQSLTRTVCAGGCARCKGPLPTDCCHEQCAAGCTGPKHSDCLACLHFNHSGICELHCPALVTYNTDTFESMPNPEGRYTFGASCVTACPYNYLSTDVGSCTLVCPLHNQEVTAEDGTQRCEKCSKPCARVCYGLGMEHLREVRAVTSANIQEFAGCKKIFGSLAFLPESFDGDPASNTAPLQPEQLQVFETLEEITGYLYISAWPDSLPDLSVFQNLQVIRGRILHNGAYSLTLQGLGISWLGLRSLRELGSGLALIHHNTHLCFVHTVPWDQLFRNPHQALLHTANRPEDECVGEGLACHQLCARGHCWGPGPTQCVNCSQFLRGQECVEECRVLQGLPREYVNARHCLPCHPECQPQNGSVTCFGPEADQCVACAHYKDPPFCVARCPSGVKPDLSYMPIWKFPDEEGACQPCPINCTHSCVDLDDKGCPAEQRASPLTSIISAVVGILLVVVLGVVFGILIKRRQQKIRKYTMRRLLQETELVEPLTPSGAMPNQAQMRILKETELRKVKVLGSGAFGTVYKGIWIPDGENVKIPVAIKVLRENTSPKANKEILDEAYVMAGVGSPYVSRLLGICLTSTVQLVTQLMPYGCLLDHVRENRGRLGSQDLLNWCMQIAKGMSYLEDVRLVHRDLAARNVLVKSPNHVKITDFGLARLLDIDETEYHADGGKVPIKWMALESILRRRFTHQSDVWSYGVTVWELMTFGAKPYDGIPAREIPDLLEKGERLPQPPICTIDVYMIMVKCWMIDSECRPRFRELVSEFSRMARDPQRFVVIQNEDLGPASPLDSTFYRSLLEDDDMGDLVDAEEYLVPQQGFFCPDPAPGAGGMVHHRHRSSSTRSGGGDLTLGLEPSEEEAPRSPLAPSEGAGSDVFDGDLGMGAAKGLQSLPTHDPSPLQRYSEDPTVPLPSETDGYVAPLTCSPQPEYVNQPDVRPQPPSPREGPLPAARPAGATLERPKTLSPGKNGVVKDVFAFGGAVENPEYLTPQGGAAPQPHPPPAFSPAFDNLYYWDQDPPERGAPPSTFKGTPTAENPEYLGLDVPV
Epidermal growth factor receptor, sequence (P00533 whole entry): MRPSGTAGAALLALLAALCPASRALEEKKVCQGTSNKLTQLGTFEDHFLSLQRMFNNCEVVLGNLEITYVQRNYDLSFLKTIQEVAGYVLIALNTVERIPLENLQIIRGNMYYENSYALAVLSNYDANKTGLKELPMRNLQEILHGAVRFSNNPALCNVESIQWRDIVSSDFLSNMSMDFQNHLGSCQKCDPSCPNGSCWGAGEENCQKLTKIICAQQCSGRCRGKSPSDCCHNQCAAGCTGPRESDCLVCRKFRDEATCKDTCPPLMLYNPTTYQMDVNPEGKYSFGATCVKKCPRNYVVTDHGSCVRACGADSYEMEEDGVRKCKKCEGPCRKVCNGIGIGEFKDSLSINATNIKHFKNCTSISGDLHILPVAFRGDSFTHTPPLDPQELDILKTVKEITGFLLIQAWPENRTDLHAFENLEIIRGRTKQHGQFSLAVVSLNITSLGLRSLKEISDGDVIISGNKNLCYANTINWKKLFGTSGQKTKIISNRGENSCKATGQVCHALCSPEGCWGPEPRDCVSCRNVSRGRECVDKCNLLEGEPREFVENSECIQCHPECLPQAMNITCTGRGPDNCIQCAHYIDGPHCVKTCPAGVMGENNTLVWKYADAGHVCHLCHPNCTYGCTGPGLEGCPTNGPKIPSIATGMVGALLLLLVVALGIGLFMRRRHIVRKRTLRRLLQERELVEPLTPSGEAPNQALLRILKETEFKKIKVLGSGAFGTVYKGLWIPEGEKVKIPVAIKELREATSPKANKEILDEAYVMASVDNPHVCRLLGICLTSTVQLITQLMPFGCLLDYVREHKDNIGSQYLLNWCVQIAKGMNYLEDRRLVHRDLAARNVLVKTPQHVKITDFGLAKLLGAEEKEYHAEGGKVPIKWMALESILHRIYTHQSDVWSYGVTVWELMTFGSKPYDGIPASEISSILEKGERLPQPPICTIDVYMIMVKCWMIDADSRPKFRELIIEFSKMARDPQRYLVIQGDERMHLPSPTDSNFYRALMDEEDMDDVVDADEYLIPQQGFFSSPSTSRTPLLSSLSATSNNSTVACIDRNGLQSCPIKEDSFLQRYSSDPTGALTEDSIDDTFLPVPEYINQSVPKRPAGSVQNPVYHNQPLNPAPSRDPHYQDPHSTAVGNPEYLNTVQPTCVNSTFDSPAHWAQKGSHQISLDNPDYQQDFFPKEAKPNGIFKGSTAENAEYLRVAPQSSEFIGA

With `O=[N+]([O-])c1cccc(Oc2cc(Nc3ccc(OCc4cccc(F)c4)c(Cl)c3)ncn2)c1`, the IC50 in the experiment on SK-OV-3 is more than 30 µM; in experiment [1] it was 2.42 µM; in experiment [2], 1.2 µM; in the experiment with A-431, 10.4 µM.

Consider `Nc1cccc(Oc2cc(Nc3ccc(OCc4cccc(F)c4)c(Cl)c3)ncn2)c1`, for which the IC50 turned out to be 12.2 µM in the experiment with SK-OV-3, 0.559 µM in experiment [1], 0.473 µM in experiment [2] and 8.92 µM in the experiment on A-431.

On to `CC(=O)Nc1cccc(Oc2cc(Nc3ccc(OCc4cccc(F)c4)c(Cl)c3)ncn2)c1`, for which the IC50 in the experiment with SK-OV-3 stood at 3.95 µM; in experiment [1], 0.135 µM; in experiment [2], 0.108 µM; in the experiment with A-431 it was 12 µM.

For the compound `C=CC(=O)Nc1cccc(Oc2cc(Nc3ccc(OCc4cccc(F)c4)c(Cl)c3)ncn2)c1`, the IC50 is 0.89 µM with SK-OV-3, 0.029 µM in experiment [1], 0.037 µM in experiment [2] and 3.25 µM in the experiment on A-431.

Consider `CCOC(=O)/C=C/C(=O)Nc1cccc(Oc2cc(Nc3ccc(OCc4cccc(F)c4)c(Cl)c3)ncn2)c1`, for which the IC50 in the experiment with SK-OV-3 was determined as 1.29 µM; in experiment [1] it was 0.196 µM; in experiment [2], 0.129 µM; in the experiment on A-431, 7 µM.

As to `CCOC(=O)CNc1cccc(Oc2cc(Nc3ccc(OCc4cccc(F)c4)c(Cl)c3)ncn2)c1`, the IC50 in the experiment with SK-OV-3 is 9.18 µM; in experiment [1], 0.219 µM.

On to `N#CCC(=O)Nc1cccc(Oc2cc(Nc3ccc(OCc4cccc(F)c4)c(Cl)c3)ncn2)c1`, for which the IC50 in the experiment with SK-OV-3 was found to be 8.42 µM; in experiment [1], 0.038 µM; in experiment [2], 0.048 µM; in the experiment on A-431 it was 5.17 µM.

For the compound `O=C(Nc1cccc(Oc2cc(Nc3ccc(OCc4cccc(F)c4)c(Cl)c3)ncn2)c1)c1ccc([N+](=O)[O-])cc1`, the IC50 in the experiment with SK-OV-3 was 10.2 µM; in experiment [1] it was more than 10 µM; in experiment [2], more than 10 µM; in the experiment on A-431, 6.72 µM.

Consider `Nc1cc(Nc2cccc(Oc3cc(Nc4ccc(OCc5cccc(F)c5)c(Cl)c4)ncn3)c2)ncn1`, for which the IC50 is 0.71 µM in the experiment on SK-OV-3, 0.042 µM in experiment [1], 0.061 µM in experiment [2] and 4.24 µM in the experiment with A-431.

As to `Fc1cccc(COc2ccc(Nc3cc(Oc4cccc(NCc5ccccc5)c4)ncn3)cc2Cl)c1`, the IC50 with SK-OV-3 is 17.9 µM; in experiment [1] it was more than 10 µM; in experiment [2] it was more than 10 µM; in the experiment with A-431, 3.11 µM.

On to `O=C(/C=C/c1ccccc1)Nc1cccc(Oc2cc(Nc3ccc(OCc4cccc(F)c4)c(Cl)c3)ncn2)c1`, for which the IC50 in the experiment with SK-OV-3 turned out to be 20.7 µM; in experiment [1], 3.74 µM; in experiment [2], 1.67 µM; in the experiment on A-431 it was 11.2 µM.

For the compound `O=C(COc1ccccc1)Nc1cccc(Oc2cc(Nc3ccc(OCc4cccc(F)c4)c(Cl)c3)ncn2)c1`, the IC50 in the experiment on SK-OV-3 was determined as 9.1 µM; in experiment [1], 0.079 µM; in experiment [2] it was 0.065 µM; in the experiment with A-431, 14.9 µM.

Turning to `O=C(Cc1cc(F)c(F)cc1F)Nc1cccc(Oc2cc(Nc3ccc(OCc4cccc(F)c4)c(Cl)c3)ncn2)c1`, the IC50 in the experiment on SK-OV-3 was found to be 26.1 µM; in experiment [1], 0.834 µM; in experiment [2], 0.627 µM; with A-431 it was 9.29 µM.

On to `O=C(/C=C/c1ccc(F)cc1)Nc1cccc(Oc2cc(Nc3ccc(OCc4cccc(F)c4)c(Cl)c3)ncn2)c1`, for which the concentration for half-maximal inhibition (IC50) in the experiment with SK-OV-3 was more than 30 µM; in experiment [1], 1.29 µM; in experiment [2], 0.821 µM; in the experiment with A-431, 18.1 µM.

`COc1ccc(/C=C/C(=O)Nc2cccc(Oc3cc(Nc4ccc(OCc5cccc(F)c5)c(Cl)c4)ncn3)c2)cc1OC`: the IC50 in the experiment with SK-OV-3 is more than 30 µM; in experiment [1], 1.23 µM; in experiment [2], 0.523 µM; in the experiment with A-431 it was more than 20 µM.

Take `O=C(COc1cc(F)c(F)c(F)c1)Nc1cccc(Oc2cc(Nc3ccc(OCc4cccc(F)c4)c(Cl)c3)ncn2)c1`: the IC50 in the experiment with SK-OV-3 is more than 30 µM; in experiment [1] it was 2.14 µM; in experiment [2], 0.721 µM; with A-431 it was 13.2 µM.

With `COc1ccc(OCC(=O)Nc2cccc(Oc3cc(Nc4ccc(OCc5cccc(F)c5)c(Cl)c4)ncn3)c2)cc1OC`, the IC50 was more than 10 µM in experiment [1], more than 10 µM in experiment [2] and 6.42 µM with A-431.

`CS(=O)(=O)CCNCc1ccc(-c2ccc3ncnc(Nc4ccc(OCc5cccc(F)c5)c(Cl)c4)c3c2)o1` [LAPATINIB]: the IC50 with SK-OV-3 turned out to be 2.99 µM. In other words, the single-digit micromolar range.

The IC50 is the point on the concentration scale where inhibition reaches its midpoint. Read a high IC50 as lower potency.
